This is an account of results in paper PMC9394215 (Journal for Immunotherapy of Cancer, 2022).

A value given as a limit tells only on which side of the number the result lay.

The target of test [1] is T1, NPP3 (Homo sapiens, UniProt O14638).
T1 sequence (O14638 31-875 limits assumed): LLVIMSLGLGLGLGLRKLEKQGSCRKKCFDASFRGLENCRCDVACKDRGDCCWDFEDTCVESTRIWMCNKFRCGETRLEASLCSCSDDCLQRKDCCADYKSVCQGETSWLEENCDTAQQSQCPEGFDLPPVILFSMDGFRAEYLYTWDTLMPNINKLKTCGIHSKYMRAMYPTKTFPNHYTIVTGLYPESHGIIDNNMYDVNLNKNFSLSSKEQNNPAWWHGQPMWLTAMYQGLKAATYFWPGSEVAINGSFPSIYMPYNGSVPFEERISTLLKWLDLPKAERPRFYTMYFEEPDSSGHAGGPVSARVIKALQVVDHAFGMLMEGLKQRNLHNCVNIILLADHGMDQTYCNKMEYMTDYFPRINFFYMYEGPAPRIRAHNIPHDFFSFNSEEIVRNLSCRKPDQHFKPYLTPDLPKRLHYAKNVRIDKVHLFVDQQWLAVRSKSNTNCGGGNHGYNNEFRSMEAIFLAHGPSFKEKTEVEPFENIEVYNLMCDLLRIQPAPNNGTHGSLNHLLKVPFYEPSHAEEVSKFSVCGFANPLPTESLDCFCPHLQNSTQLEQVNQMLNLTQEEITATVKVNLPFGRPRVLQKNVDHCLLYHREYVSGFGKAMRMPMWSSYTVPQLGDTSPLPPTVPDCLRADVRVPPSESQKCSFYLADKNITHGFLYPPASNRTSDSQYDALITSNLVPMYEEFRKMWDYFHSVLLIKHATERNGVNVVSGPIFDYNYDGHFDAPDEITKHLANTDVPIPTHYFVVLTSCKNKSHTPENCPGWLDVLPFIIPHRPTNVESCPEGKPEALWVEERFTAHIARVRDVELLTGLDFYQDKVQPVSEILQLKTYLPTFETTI
Description: NPP3 assay. Type of test: biochemical. In outline: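 Purified soluble NPP3 (95 ng, Sf9-expressed) was incubated with 50 µM (final) test compound, 2% DMSO and 400 µM p-nitrophenyl thymidine 5'-monophosphate. Reactions were stopped with 1 M NaOH, and p-nitrophenolate was read at 400 nm.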

Test [2] has as its system melanoma (Ma-Mel-65) cell membrane preparations. Put plainly: Malachite green assay, ATP hydrolysis by melanoma cell membrane preparations. The format is biochemical, human. Conditions: increasing concentrations of ceritinib, 50 µM ATP. In short, it runs like this: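 Crude membranes came from ~90% confluent MDA-MB-231 or Ma-Mel-65 cells. Cells were homogenised in Tris/EDTA/saccharose/PMSF buffer, pH 7.4, and centrifuged at 1000 g, then 48,000 g for 1 h at 4°C. Pellets were washed and stored at −80°C in 50 mM Tris-HCl, pH 7.4. ATP hydrolysis (50 µM ATP, HEPES/Ca/Mg pH 7.4) was run with increasing test compound concentrations for 15 min at 37°C. Phosphate was read by malachite green (600 nm); triplicates, n=3.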

Test [3] addresses T2, NTPDase3 (Homo sapiens, UniProt O75355).
T2 sequence (O75355 1-529): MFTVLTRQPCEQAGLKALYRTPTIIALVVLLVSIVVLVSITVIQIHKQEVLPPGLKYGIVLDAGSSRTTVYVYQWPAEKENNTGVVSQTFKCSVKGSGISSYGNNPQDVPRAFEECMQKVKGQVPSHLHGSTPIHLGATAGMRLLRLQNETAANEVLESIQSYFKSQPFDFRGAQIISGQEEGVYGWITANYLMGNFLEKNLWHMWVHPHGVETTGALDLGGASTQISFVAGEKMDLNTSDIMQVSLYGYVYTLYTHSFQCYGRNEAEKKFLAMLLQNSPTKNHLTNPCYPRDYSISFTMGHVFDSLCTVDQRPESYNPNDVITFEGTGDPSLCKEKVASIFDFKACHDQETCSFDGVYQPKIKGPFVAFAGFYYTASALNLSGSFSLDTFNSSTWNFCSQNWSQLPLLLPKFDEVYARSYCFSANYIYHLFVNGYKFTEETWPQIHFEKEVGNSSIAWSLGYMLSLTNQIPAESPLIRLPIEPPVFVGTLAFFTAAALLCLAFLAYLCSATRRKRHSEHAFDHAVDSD
Put plainly: Malachite green assay, NTPDase3 in COS-7 cell membranes. The format is biochemical. In short, it runs like this: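 Human NTPDase2, -3 or -8 was expressed in COS-7 membranes (ca. 100 ng protein, adjusted for 10–20% substrate conversion). Enzyme was preincubated 5 min at 37°C with test compound (50 µM single point, or 0.1–300 µM for curves). It was then incubated 15 min at 37°C with 100 µM ATP in HEPES/CaCl2/MgCl2, pH 7.4, ≤2% DMSO. Malachite green absorbance at 600 nm was corrected by a denatured-enzyme blank; n=3.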

In test [4] the test system is human PBMCs. Description: HPLC assay of AMPase activity. The format is cell-based. Conditions: 1-100 µM ceritinib; 1 µM eAMP. In outline:
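PBMCs were isolated from buffy coats by density gradient. Cells (2×10^5) were pretreated with test compound (1, 10, 50, 100 µM) for 15 min at 37°C, then given 1 µM eATP (ATPase) or eAMP (AMPase) for 30 min at 37°C. Cells were removed and supernatants 10 kDa-filtered. Etheno-nucleotides were quantified by reversed-phase C8 HPLC (phosphate pH 6.0/methanol gradient; fluorescence 230/410 nm) against standards; singlets, n=2–3.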

Test [5] addresses T3, human CD39 (Homo sapiens, UniProt P49961).
T3 sequence (P49961 1-510): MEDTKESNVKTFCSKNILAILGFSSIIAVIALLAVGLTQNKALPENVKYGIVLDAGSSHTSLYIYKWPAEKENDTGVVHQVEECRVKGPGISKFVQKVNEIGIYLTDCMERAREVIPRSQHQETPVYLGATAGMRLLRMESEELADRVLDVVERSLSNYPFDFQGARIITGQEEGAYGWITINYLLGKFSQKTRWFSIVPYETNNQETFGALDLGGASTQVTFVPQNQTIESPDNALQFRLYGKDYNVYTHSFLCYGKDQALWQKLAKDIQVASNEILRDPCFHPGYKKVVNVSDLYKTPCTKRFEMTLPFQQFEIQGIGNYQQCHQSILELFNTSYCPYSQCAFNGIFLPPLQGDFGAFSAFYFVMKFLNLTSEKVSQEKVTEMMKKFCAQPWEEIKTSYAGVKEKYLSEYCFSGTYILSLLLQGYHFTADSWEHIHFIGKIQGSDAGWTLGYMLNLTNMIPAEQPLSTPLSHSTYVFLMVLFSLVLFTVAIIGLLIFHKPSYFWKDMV
Description: Inhibition type experiments, malachite green assay on recombinant human CD39. The format is biochemical.

As a reminder, the IC50 is the midpoint of a concentration-inhibition curve. A lower IC50 goes with greater potency. What is called inhibition is how much of the control response was suppressed. As a reminder, the Ki is the equilibrium dissociation constant of an inhibitor or competing ligand from its target. On to `Cc1cc(Nc2ncc(Cl)c(Nc3ccccc3S(=O)(=O)C(C)C)n2)c(OC(C)C)cc1C1CCNCC1` [ceritinib, Ceritinib], for which the IC50 in test [1] was greater than 50 µM; in test [3], 22.7 ± 4 µM. Besides, in test [1] (read-out: % inhibition at 50 µM), the inhibition at 50 µM stood at 1%. The “ATPase activity of cancer cell membranes” value in test [2] is “decreased significantly”. The “effect on hydrolysis of eAMP by PBMCs” value in test [4] was “only a minor effect”. For the same molecule, the Ki in test [5] was 11 µM. In addition, in test [5] (Km unchanged, Vmax decreased, Hanes-Woolf plot), the inhibition type result is “non-competitive, allosteric”.
